Data on seven compounds can be found in publication PMC8753134 (Research and Practice in Thrombosis and Haemostasis, 2022).

Structures can show the parent of a compound that is named as a salt. Where two headings read alike, the source gives them in different places. No end group written: not given here.

In series [1] the test system is FXIIa and PKa (contact activation-mediated BK formation). Nature of the series: Screening of serine protease inhibitors against artificial ex vivo BK formation. It is filed as biochemical, human. The note with it: citrate plasma; for BK levels after 4.5 hours: 4.5 hours after sampling, n = 3. Put shortly:
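Fresh blood in citrate, with serine protease inhibitors present singly (e.g., 2 mM AEBSF), then combinations of the most promising; uninhibited plasma as reference. BK was quantified by in-house LC-MS/MS immediately (reference value) and up to 4.5 h after sampling, given as relative abundance. Samples were analysed directly without long-term storage.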

Series [2] is classed as in vitro ADME, human. The note with it: spiked 1 ng/mL, 3 hours after sampling, absence of inhibitor, n = 3.
For series [3] the following is noted: cited from earlier work.

Usually half-life stands for the time needed for the level to fall by half in the phase considered.

With `CC(=O)N[C@@H](CC(C)C)C(=O)N[C@@H](CC(C)C)C(=O)N[C@H](C=O)CCCNC(=N)N` [leupeptin, leupeptin hemisulfate], in series [1], the “BK levels after 4.5 hours” value is reported as “BK levels were increased”.

RPPGFSP [BK‐(1‐7), Bradykinin 1–7]: in series [2], the “change of spiked plasma kinin level” value is reported as −65.7%.

For the compound `NCCCC[C@H](N)C(=O)N[C@@H](CCCN=C(N)N)C(=O)N1CCC[C@H]1C(=O)N1CCC[C@H]1C(=O)NCC(=O)N[C@@H](Cc1ccccc1)C(=O)N[C@@H](CO)C(=O)N1CCC[C@H]1C(=O)N[C@@H](Cc1ccccc1)C(=O)N[C@@H](CCCN=C(N)N)C(=O)O` [KBK, Kallidin], in series [2], the “change of spiked plasma kinin level” value is −100%. Moreover, in series [3], the half-life is below 1 min.

For `N=C(N)c1ccc2cc(OC(=O)c3ccc(N=C(N)N)cc3)ccc2c1` [nafamostat, nafamostat mesylate], in series [1], the “BK levels after 4.5 hours” value was “BK levels were increased”.

On to RPPGF [BK‐(1‐5), Bradykinin 1–5], for which, in series [3] (inactive metabolite), the half-life result was “≈ 90 minutes”.

In the case of RPPGFSPFR [BK, Bradykinin], the half-life in series [3] was below 1 min.

Consider hexadimethrine bromide [HDMB], for which, in series [1] (tube prespiked with inhibitor, n = 3, LC-MS/MS), the “BK level as % of uninhibited plasma” value came to 0.4%.
